Results taken from ChEMBL document CHEMBL3397023, “Synthesis and evaluation of multi-functional NO-donor/insulin-secretagogue derivatives for the treatment of type II diabetes and its cardiovascular complications” (Bioorg Med Chem, 2015).
Activity calls are given as the source filed them. No cut-off for these calls is given here.

Experiments:
Aorta [1] = experiment: Maximal vasorelaxant activity in Wistar rat endothelium-denuded aortic ring assessed as reduction of KCl-induced contraction at 30 uM relative to control; type: functional
Summary of the method: (§1)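 Rat aortic rings were pre-contracted with KCl 30 mM and exposed to cumulative test concentrations. Potency: pIC50, the negative log of the concentration halving KCl-induced tone. Efficacy: Emax, the maximal relaxation at the highest concentration tested. Both given as mean ± SEM.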

Aorta [2] = experiment: Vasorelaxant activity in Wistar rat endothelium-denuded aortic ring assessed as reduction of KCl-induced contraction; type: functional, tissue-based; summary of the method: as §1
Rattus norvegicus [3] = experiment: Hypoglycemic activity in STZ-treated Wistar rat diabetic model at 50 mg/kg, ip after 10 mins treated with 1 g/kg, ip glucose; type: functional, organism-based; parameters: dose 50 mg/kg
Summary of the method: (§2)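 Male Wistar rats (250–300 g) made diabetic with streptozotocin 50 mg/kg ip (fasting glycemia 100–150 mg/dl at day 4), fasted 24 h, then dosed ip. Glucose 1 g/kg ip was given 10 min later. Blood glucose was read by tail puncture with a glucometer at 0, 15, 30, 45, 60, 90 and 120 min, and AUC was calculated. Vehicle normoglycemic rats served as reference.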

Rattus norvegicus [4] = experiment: Cardio-protective anti-ischemic activity in STZ-treated Wistar rat heart assessed as reduction in ischemic area at 18.2 mg/kg, ip for 7 days followed by treatment hearts submitted to 30 mins ischemia measured after 120 mins of reperfusion; type: functional, organism-based; parameters: dose 18.2 mg/kg
Summary of the method: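 STZ-diabetic male Wistar rats (50 mg/kg ip; fasting glycemia 100–150 mg/dl) dosed ip daily for 7 days from day 11, with vehicle normoglycemic rats as reference. Langendorff hearts: 30 min equilibration, 30 min ischemia, 120 min reperfusion. Then 2 mm left-ventricle slices were stained with triphenyltetrazolium chloride, and damaged area was measured by planimetry as % of whole area. Mean ± SEM.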

Rattus norvegicus [5] = experiment: Hypoglycemic activity in STZ-treated Wistar rat diabetic model at 75.8 mg/kg, ip after 10 mins treated with 1 g/kg, ip glucose; type: functional, organism-based; parameters: dose 75.8 mg/kg; summary of the method: as §2
Rattus norvegicus [6] = experiment: Cardio-protective anti-ischemic activity in STZ-treated Wistar rat heart assessed as recovery of functional parameter at 18.2 mg/kg, ip for 7 days followed by treatment hearts submitted to 30 mins ischemia measured after 120 mins of reperfusion; type: organism-based; parameters: dose 18.2 mg/kg
Summary of the method: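 Male Wistar rats (250–300 g) given streptozotocin 50 mg/kg ip; those with fasting glycemia 100–150 mg/dl at day 4 were used. From day 11, daily ip dosing for 7 days, with vehicle-treated normoglycemic rats as reference. Hearts were taken under heparin and pentobarbital, Langendorff-perfused, equilibrated 30 min, then 30 min ischemia and 120 min reperfusion. Read-out: RPP recovery %, mean ± SEM.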

IC50 (Aorta [2]) | SMILES | Emax at 30 µM (Aorta [1]) | also measured
 | CC(C)[C@H]1CC[C@H](C(=O)N[C@H](Cc2ccccc2)C(=O)OCc2cccc(CO[N+](=O)[O-])c2)CC1 | 45% | 
5.01 µM | CCOc1cc(CC(=O)N[C@@H](CC(C)C)c2ccccc2N2CCCCC2)ccc1C(=O)OCc1ccc(C(C)O[N+](=O)[O-])cc1 (stereo partly specified) | 84% | 
13.2 µM | CCOc1cc(CC(=O)N[C@@H](CC(C)C)c2ccccc2N2CCCCC2)ccc1C(=O)OCc1cccc(CO[N+](=O)[O-])c1 | 79% | 
 | CCOc1cc(CC(=O)N[C@@H](CC(C)C)c2ccccc2N2CCCCC2)ccc1C(=O)OCc1cccc(C(C)O[N+](=O)[O-])c1 (stereo partly specified) | 26% | 
23.4 µM | CC(O[N+](=O)[O-])c1ccc(COC(=O)[C@@H](Cc2ccccc2)NC(=O)[C@H]2CC[C@H](C(C)C)CC2)cc1 (stereo partly specified) | 58% | 
 | CC(C)[C@H]1CC[C@H](C(=O)N[C@H](Cc2ccccc2)C(=O)O)CC1 |  | Activity (Rattus norvegicus [3]): Active
5.01 µM | CC(C)[C@H]1CC[C@H](C(=O)N[C@H](Cc2ccccc2)C(=O)OCc2ccc(CO[N+](=O)[O-])cc2)CC1 | 93% | Activity (Rattus norvegicus [4]): Active; Activity (Rattus norvegicus [5]): Active; Activity (Rattus norvegicus [6]): Active
8.13 µM | CCOc1cc(CC(=O)N[C@@H](CC(C)C)c2ccccc2N2CCCCC2)ccc1C(=O)OCc1ccc(CO[N+](=O)[O-])cc1 | 94% | 
